# Measured values reported in ChEMBL document CHEMBL5058577, “EUbOPEN Chemogenomics Library 2 (Multiplex)” (2022).
# System: HEK-293T
# Experiment: Multiplex assay against HEK293T
# Format: toxicity, cell-based
# Conditions: human
# How it was run: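 Hoechst33342, BioTracker Green Microtubule Cytoskeleton Dye, MitoTracker Red and Annexin V Alexa Fluor 680 were added to live cells at seeding, and imaging on a CQ1 microscope at 37°C and 5% CO2 followed compound addition. Gating by CellPathfinder machine learning separated cells into Hoechst high-intensity objects or normal cells, then normal cells into healthy, pyknosed or fragmented nuclei, then pyknosed cells into mitotic or apoptotic. Per cents of healthy-nucleus cells are reported for the tubulin, mitochondrial-mass and membrane-permeability phenotypes.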
# [1] = 12 h, 1 µM, compound concentration 1 uM, replicate 1
# [2] = 12 h, 1 µM, compound concentration 1 uM, replicate 2
# [3] = 12 h, 10 µM, compound concentration 10 uM, replicate 1
# [4] = 12 h, 10 µM, compound concentration 10 uM, replicate 2
# [5] = 24 h, 1 µM, compound concentration 1 uM, replicate 1
# [6] = 24 h, 1 µM, compound concentration 1 uM, replicate 2
# [7] = 24 h, 10 µM, compound concentration 10 uM, replicate 1
# [8] = 24 h, 10 µM, compound concentration 10 uM, replicate 2
# [9] = 48 h, 1 µM, compound concentration 1 uM, replicate 1
# [10] = 48 h, 1 µM, compound concentration 1 uM, replicate 2
# [11] = 48 h, 10 µM, compound concentration 10 uM, replicate 1
# [12] = 48 h, 10 µM, compound concentration 10 uM, replicate 2
structure (smiles),measurement,setting,value
CN1CCN(c2nc3cc(C(F)(F)F)ccc3n3cccc23)CC1.O=C(O)/C=C\C(=O)O.O=C(O)/C=C\C(=O)O,Population Apoptotic (%),[1],37%
same,Population Fragmented Nuclei (%),[1],5%
same,Population Healthy Nuclei (%),[1],80%
same,Population Hoechst High Intensity Objects (%),[1],10%
same,Population Membrane Permeable-Phenotype (%),[1],0%
same,Population Mitochondria Different-Phenotype (%),[1],48%
same,Population Mitotic Cells (%),[1],62%
same,Population Normal (%),[1],89%
same,Population Pyknosed Nuclei (%),[1],13%
same,Population Tubulin-Different-Phenotype (%),[1],33%
same,Total Cell Count,[1],438
same,Population Apoptotic (%),[2],53%
same,Population Fragmented Nuclei (%),[2],8%
same,Population Healthy Nuclei (%),[2],77%
same,Population Hoechst High Intensity Objects (%),[2],5%
same,Population Mitochondria Different-Phenotype (%),[2],76%
same,Population Mitotic Cells (%),[2],46%
same,Population Normal (%),[2],94%
same,Population Pyknosed Nuclei (%),[2],14%
same,Population Tubulin-Different-Phenotype (%),[2],35%
same,Total Cell Count,[2],332
same,Population Apoptotic (%),[3],68%
same,Population Fragmented Nuclei (%),[3],7%
same,Population Healthy Nuclei (%),[3],76%
same,Population Hoechst High Intensity Objects (%),[3],14%
same,Population Membrane Permeable-Phenotype (%),[3],0%
same,Population Mitochondria Different-Phenotype (%),[3],73%
same,Population Mitotic Cells (%),[3],31%
same,Population Normal (%),[3],85%
same,Population Pyknosed Nuclei (%),[3],15%
same,Population Tubulin-Different-Phenotype (%),[3],64%
same,Total Cell Count,[3],396
same,Population Apoptotic (%),[4],64%
same,Population Fragmented Nuclei (%),[4],5%
same,Population Hoechst High Intensity Objects (%),[4],9%
same,Population Mitochondria Different-Phenotype (%),[4],89%
same,Population Mitotic Cells (%),[4],35%
same,Population Normal (%),[4],90%
same,Population Pyknosed Nuclei (%),[4],18%
same,Population Tubulin-Different-Phenotype (%),[4],66%
same,Total Cell Count,[4],286
same,Population Apoptotic (%),[5],33%
same,Population Fragmented Nuclei (%),[5],9%
same,Population Healthy Nuclei (%),[5],81%
same,Population Hoechst High Intensity Objects (%),[5],6%
same,Population Membrane Permeable-Phenotype (%),[5],1%
same,Population Mitochondria Different-Phenotype (%),[5],30%
same,Population Mitotic Cells (%),[5],66%
same,Population Normal (%),[5],93%
same,Population Pyknosed Nuclei (%),[5],9%
same,Population Tubulin-Different-Phenotype (%),[5],24%
same,Total Cell Count,[5],557
same,Population Apoptotic (%),[6],54%
same,Population Fragmented Nuclei (%),[6],6%
same,Population Healthy Nuclei (%),[6],83%
same,Population Membrane Permeable-Phenotype (%),[6],0%
same,Population Mitochondria Different-Phenotype (%),[6],50%
same,Population Mitotic Cells (%),[6],45%
same,Population Pyknosed Nuclei (%),[6],10%
same,Population Tubulin-Different-Phenotype (%),[6],25%
same,Total Cell Count,[6],390
same,Population Apoptotic (%),[7],41%
same,Population Fragmented Nuclei (%),[7],8%
same,Population Healthy Nuclei (%),[7],77%
same,Population Hoechst High Intensity Objects (%),[7],9%
same,Population Membrane Permeable-Phenotype (%),[7],0%
same,Population Mitochondria Different-Phenotype (%),[7],65%
same,Population Mitotic Cells (%),[7],58%
same,Population Normal (%),[7],90%
same,Population Pyknosed Nuclei (%),[7],13%
same,Population Tubulin-Different-Phenotype (%),[7],62%
same,Total Cell Count,[7],490
same,Population Apoptotic (%),[8],63%
same,Population Fragmented Nuclei (%),[8],10%
same,Population Healthy Nuclei (%),[8],78%
same,Population Hoechst High Intensity Objects (%),[8],7%
same,Population Mitochondria Different-Phenotype (%),[8],79%
same,Population Mitotic Cells (%),[8],36%
same,Population Normal (%),[8],92%
same,Population Pyknosed Nuclei (%),[8],10%
same,Population Tubulin-Different-Phenotype (%),[8],58%
same,Total Cell Count,[8],378
same,Population Apoptotic (%),[9],20%
same,Population Fragmented Nuclei (%),[9],13%
same,Population Healthy Nuclei (%),[9],78%
same,Population Hoechst High Intensity Objects (%),[9],3%
same,Population Membrane Permeable-Phenotype (%),[9],2%
same,Population Mitochondria Different-Phenotype (%),[9],17%
same,Population Mitotic Cells (%),[9],79%
same,Population Normal (%),[9],96%
same,Population Pyknosed Nuclei (%),[9],7%
same,Population Tubulin-Different-Phenotype (%),[9],17%
same,Total Cell Count,[9],915
same,Population Apoptotic (%),[10],37%
same,Population Healthy Nuclei (%),[10],79%
same,Population Hoechst High Intensity Objects (%),[10],5%
same,Population Membrane Permeable-Phenotype (%),[10],0%
same,Population Mitochondria Different-Phenotype (%),[10],42%
same,Population Mitotic Cells (%),[10],62%
same,Population Normal (%),[10],94%
same,Population Tubulin-Different-Phenotype (%),[10],21%
same,Total Cell Count,[10],535
same,Population Apoptotic (%),[11],50%
same,Population Fragmented Nuclei (%),[11],15%
same,Population Healthy Nuclei (%),[11],75%
same,Population Hoechst High Intensity Objects (%),[11],10%
same,Population Membrane Permeable-Phenotype (%),[11],2%
same,Population Mitochondria Different-Phenotype (%),[11],41%
same,Population Mitotic Cells (%),[11],50%
same,Population Normal (%),[11],89%
same,Population Pyknosed Nuclei (%),[11],8%
same,Population Tubulin-Different-Phenotype (%),[11],44%
same,Total Cell Count,[11],672
same,Population Apoptotic (%),[12],52%
same,Population Fragmented Nuclei (%),[12],11%
same,Population Healthy Nuclei (%),[12],77%
same,Population Hoechst High Intensity Objects (%),[12],12%
same,Population Membrane Permeable-Phenotype (%),[12],0%
same,Population Mitochondria Different-Phenotype (%),[12],65%
same,Population Mitotic Cells (%),[12],47%
same,Population Normal (%),[12],87%
same,Population Pyknosed Nuclei (%),[12],10%
same,Population Tubulin-Different-Phenotype (%),[12],56%
same,Total Cell Count,[12],472
